S100A4 inh HTS = inhibitors of S100A4-myosin IIA peptide binding, primary screen, biochemical, fluorescence polarization, TAMRA-MyoIIA peptide; Protein S100-A4 (Homo sapiens), P26447; inhibition, % at 10.7 µM; 360,000 tested, 0.14% active; AID 652163, 2013;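 active = mean inhibition of at least 70% across replicates, with every replicate also reaching that level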
Target sequence (P26447 whole entry, looked up): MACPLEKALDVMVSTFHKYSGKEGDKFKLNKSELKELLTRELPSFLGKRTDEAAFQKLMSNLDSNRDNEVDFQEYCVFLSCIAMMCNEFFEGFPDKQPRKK
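Test system: S100A4 monomer protein; Medium: HEPES pH 7.2 with CaCl2, KCl, NaCl, DTT, Triton; Probe or stimulus: TAMRA-labelled myosin IIA heavy-chain peptide probe, 5 nM; Doses: one dose per compound; Times: polarization read 5 min after assay mix addition, stable 5–60 min; Benchmarks: neutral control DMSO, positive control TFP.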
DENV2 CPE rescue = inhibitors of DENV2 cytopathic effect, primary screen, cell-based, plate reader, single concentration; DENV2-infected cells, cytopathic effect rescue; CPE inhibition, % at 9.99 µM; 350,000 tested, 1.7% active; AID 651640, 2012; in the data active = CPE inhibition above about 20%, passing the limit was not always enough; tested in BHK-21 cells;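 also: 0% = median of neutral control wells and 100% = median of positive control wells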
C2C12 statin = suppressors of statin myotoxicity in C2C12 myotubes, primary screen, cell-based, single point, plate reader | rescue of ATP level, % at 7.49 µM | 330,000 tested, 0.78% active | C2C12 myotubes + simvastatin, ATP luminescence, 48 h; scaled: DMSO 0, geranylgeraniol control 100 | AID 602340, 2012;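 active = mean ATP rescue above about 67%, or every replicate alone reaching that limit, limit read from the data, passing the limit was not always enough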;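 also: myotubes were challenged with 10 µM simvastatin during compound exposure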
PGC1a acetyl inh = inhibitors of PGC1a acetylation signal, primary screen, cell-based, U2OS, AlphaScreen, inhibitor mode | AlphaScreen anti-acetyl-lysine; with virally co-expressed GCN5 acetyltransferase | inhibition, % at 15.6 µM | 350,000 tested, 0.17% active | AID 651687, 2012;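 active = every replicate shows inhibition of at least 40%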;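 also: 0% = neutral control wells and 100% = positive control wells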
SIRT5 block = SIRT5 desuccinylase inhibitors, primary screen, biochemical, fluorescence imaging, single point, set 5; 330,000 tested, 1.1% active; AID 652115, 2013; Purified SirT5, succinyl-peptide AMC, trypsin-coupled fluorescence; inhibition, % at 15 µM; in the data active = inhibition above about 15%
Target sequence (Q9NXA8 whole entry, looked up): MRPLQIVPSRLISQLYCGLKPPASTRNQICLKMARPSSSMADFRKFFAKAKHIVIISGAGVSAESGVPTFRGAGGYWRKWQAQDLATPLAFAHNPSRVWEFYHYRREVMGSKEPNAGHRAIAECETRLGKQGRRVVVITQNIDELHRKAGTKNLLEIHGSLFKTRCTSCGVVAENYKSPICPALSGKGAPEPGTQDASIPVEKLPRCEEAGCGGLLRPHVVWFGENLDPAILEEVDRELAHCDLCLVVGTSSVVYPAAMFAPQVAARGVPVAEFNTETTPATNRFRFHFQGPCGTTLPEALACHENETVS
An asterisk follows results filed as active. This is a sample that favours compounds with a hit; in the whole collection about 2.9% have one here.

Results for CCOC(=O)c1cccc(C2=C(CNC(C)=O)[C@H]3CC[C@@H](C2)N3Cc2ccccc2)c1 ?
S100A4 inh HTS: 1; DENV2 CPE rescue: 32*; C2C12 statin: 7; PGC1a acetyl inh: -2; SIRT5 block: 0

Results for CC[n+]1c(-c2ccccc2)c2cc(N)ccc2c2ccc(N)cc21 ?
S100A4 inh HTS: 130*; DENV2 CPE rescue: 0; SIRT5 block: -1

Results for CCC(c1nnnn1-c1ccc(OC)cc1)N1CCC(n2c(=O)[nH]c3ccccc32)CC1 (stereo not given) ?
S100A4 inh HTS: -1; DENV2 CPE rescue: 11; C2C12 statin: -2; PGC1a acetyl inh: 0; SIRT5 block: -1

What do the screens show for `C[C@@H]1O[C@@H](O[C@@H]2C=C3CCC4C(CC[C@]5(C)[C@@H](c6ccc(=O)oc6)CC[C@]45O)[C@@]3(C)CC2)[C@H](O)[C@H](O)[C@H]1O` (stereo not given in full)?
S100A4 inh HTS: 4; DENV2 CPE rescue: 0; C2C12 statin: 5; PGC1a acetyl inh: 60*; SIRT5 block: -5

Results for CS(=O)(=O)c1ccc(C2=C(CNC(=O)c3cccs3)[C@H]3CC[C@@H](C2)N3CCOc2ccccc2)cc1 ?
S100A4 inh HTS: -5; DENV2 CPE rescue: -2; C2C12 statin: -5; PGC1a acetyl inh: -5; SIRT5 block: 30*

How did CCC1(Oc2ccccc2)C(=O)NC(=O)NC1=O do in these assays?
S100A4 inh HTS: -4; DENV2 CPE rescue: 6; C2C12 statin: 108*; PGC1a acetyl inh: 7; SIRT5 block: -13

Results for Cc1ccc2c(c1N)C(=O)c1ccccc1C2=O ?
S100A4 inh HTS: 17; DENV2 CPE rescue: 31*; C2C12 statin: 4; PGC1a acetyl inh: 0

What do the screens show for `NCCc1ccc(S(N)(=O)=O)cc1`?
S100A4 inh HTS: -3; DENV2 CPE rescue: 6; SIRT5 block: -2

What do the screens show for `COC(=O)[C@@H]1[C@@H](CO)[C@@H]2Cn3c(ccc(-c4ccccc4F)c3=O)[C@H]1N2C(=O)C1CC1`?
S100A4 inh HTS: -17; DENV2 CPE rescue: 4; C2C12 statin: -10; PGC1a acetyl inh: 3; SIRT5 block: -5

What do the screens show for `N#Cc1cccc(-c2ccc([C@H]3[C@H](CO)N4CCCCN(C(=O)Cc5cccnc5)C[C@@H]34)cc2)c1`?
S100A4 inh HTS: 11; DENV2 CPE rescue: 6; C2C12 statin: -14; PGC1a acetyl inh: -2; SIRT5 block: -7

Results for O=Cc1c(C(=O)O)n(Cc2ccccc2Cl)c2ccccc12 ?
S100A4 inh HTS: -30; DENV2 CPE rescue: 1; PGC1a acetyl inh: -6; SIRT5 block: 2

How did CN1C(=O)/C(=C/c2cccn2-c2ccc3ccccc3c2)C(=O)NC1=S do in these assays?
C2C12 statin: -11; PGC1a acetyl inh: 8

Results for CN(C)CC1CSCCC1(O)c1ccc(C(F)(F)F)cc1 (stereo not given) ?
S100A4 inh HTS: -3; DENV2 CPE rescue: 69*; PGC1a acetyl inh: 1; SIRT5 block: -25

Results for CC(C)CC#Cc1ccc([C@@H]2[C@H](CO)N3CCCCN(C(=O)Cc4ccccn4)C[C@@H]23)cc1 ?
S100A4 inh HTS: -13; DENV2 CPE rescue: 16; C2C12 statin: -15; PGC1a acetyl inh: -7; SIRT5 block: 0

Results for O=c1c2ccccc2nc(-c2ccco2)n1-c1ccccn1 ?
C2C12 statin: 120*; PGC1a acetyl inh: 9

What do the screens show for `O=C1NC(=S)NC(=O)C1=Cc1cccn1-c1ccc(O)cc1`?
S100A4 inh HTS: -4; DENV2 CPE rescue: 3; SIRT5 block: 53*

How did O=C(Cc1cccnc1)N1CCCCN2[C@@H](CO)[C@@H](c3ccc(C#CC4CCCC4)cc3)[C@@H]2C1 do in these assays?
S100A4 inh HTS: -6; DENV2 CPE rescue: 32*; C2C12 statin: -7; PGC1a acetyl inh: 12; SIRT5 block: 12

How did CC(=O)OC1C(O)C(C)OC(OC2C(OC(=O)C3CCC4C(C3)OC3(CC(OC(=O)/C=C/c5ccccc5)C(C)CO3)C43CO3)OC(C)C(O)C2OC(C)=O)C1O (stereo not given) do in these assays?
S100A4 inh HTS: -3; DENV2 CPE rescue: -10; PGC1a acetyl inh: 78*; SIRT5 block: -3

Results for COC(=O)[C@@H]1[C@@H](CO)[C@@H]2Cn3c(ccc(C4=CCCC4)c3=O)[C@H]1N2S(=O)(=O)c1cn(C)cn1 ?
S100A4 inh HTS: 5; DENV2 CPE rescue: -2; C2C12 statin: -9; SIRT5 block: -11

What do the screens show for `C=Cc1ccc(Cn2c(C(=O)O)c(C=O)c3ccccc32)cc1`?
S100A4 inh HTS: -15; DENV2 CPE rescue: 2; SIRT5 block: 17*

What do the screens show for `N#Cc1cccc(-c2ccc([C@H]3[C@@H](CO)N4CCCCN(C(=O)Cc5cccnc5)C[C@H]34)cc2)c1`?
S100A4 inh HTS: 2; DENV2 CPE rescue: 38*; C2C12 statin: -30; PGC1a acetyl inh: -1; SIRT5 block: -2

Results for COC(=O)[C@@H]1[C@@H](CO)[C@@H]2Cn3c(ccc(-c4ccccc4OC)c3=O)[C@H]1N2Cc1ccccc1 ?
S100A4 inh HTS: 1; C2C12 statin: -19

How did COC(=O)[C@H]1[C@H](CO)[C@H]2Cn3c(ccc(C4=CCCC4)c3=O)[C@@H]1N2CC1CCCCC1 do in these assays?
S100A4 inh HTS: -16; DENV2 CPE rescue: 9; C2C12 statin: -10; SIRT5 block: 8

What do the screens show for `COc1ccc(-n2nnnc2C(CCc2ccccc2)N2CCC(n3c(=O)[nH]c4ccccc43)CC2)cc1` (stereo not given)?
S100A4 inh HTS: 5; DENV2 CPE rescue: 56*; C2C12 statin: -14; PGC1a acetyl inh: 55*; SIRT5 block: -3

How did CC12Cc3cn[nH]c3C=C1CCC1C2CCC2(C)C1CCC2(C)O (stereo not given) do in these assays?
S100A4 inh HTS: -2; DENV2 CPE rescue: 13; C2C12 statin: -2; PGC1a acetyl inh: 7; SIRT5 block: 35*

Results for COc1ccc(CC2NCC(O)C2OC(C)=O)cc1 (stereo not given) ?
S100A4 inh HTS: 18; DENV2 CPE rescue: 4; C2C12 statin: 114*; PGC1a acetyl inh: 92*

Results for O=C(Cc1cccnc1)N1CCCCN2[C@H](CO)[C@@H](c3ccc(C#CC4CCCC4)cc3)[C@H]2C1 ?
S100A4 inh HTS: 5; DENV2 CPE rescue: 40*; C2C12 statin: -33; PGC1a acetyl inh: 12; SIRT5 block: -1

Bioassay records from PubChem.
